Results published in ChEMBL document CHEMBL1123837, “1-Amino-substituted 4-methyl-5H-pyrido[3',4':4,5]pyrrolo[3,2-c]pyridines: a new class of antineoplastic agents” (J Med Chem, 1987).
Activity calls are given as the source filed them. The calls are words filed in the database; no cut-off is given here.

Tests used:
[1] = test system: Mus musculus; experiment: In vivo antitumor activity was determined against P388 leukemia cells expressed as treated/control at the dose of 20 mg/kg; assay type: functional
Method in brief: (§1)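 Following NCI protocols, 10^6 viable P388 leukemia cells were inoculated ip on day 0 into male or female CDF1 hybrid mice, 10 per test group. Compounds in distilled water were given ip (0.1 mL/10 g body weight) at various doses on days 1–5. T/C = median survival day of treated / median survival day of negative controls × 100.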

[2] = test system: Mus musculus; experiment: In vivo antitumor activity was determined against P388 leukemia cells expressed as treated/control at the dose of 40 mg/kg; assay type: functional; method in brief: as §1
[3] = test system: Mus musculus; experiment: In vivo antitumor activity was determined against P388 leukemia cells expressed as treated/control at the dose of 10 mg/kg; assay type: functional; method in brief: as §1
[4] = test system: Calf thymus DNA; experiment: Binding affinity for DNA by ethidium bromide displacement assay; assay type: nucleic-acid assay; settings: Bos taurus
Method in brief: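 Competitive ethidium bromide displacement with calf thymus DNA at 10 µg/mL in 20 mM Na phosphate buffer, 0.1 M NaCl, 1 mM EDTA, pH 7.4. The apparent DNA affinity constant is given in 10^6 M^-1 ± standard deviation, from 6 values across two independent experiments.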

[5] = test system: Mus musculus; experiment: In vivo antitumor activity was determined against P388 leukemia cells expressed as treated/control at the dose of 5 mg/kg; assay type: functional; method in brief: as §1
[6] = test system: Mus musculus; experiment: In vivo antitumor activity was evaluated on L1210 leukemia model and weight change in tumors was determined at 80 mg/kg dosage concentration.; assay type: functional
[7] = test system: Mus musculus; experiment: In vivo antitumor activity was evaluated on L1210 leukemia model and median survival day was determined at 80 mg/kg dosage concentration.; assay type: functional
Method in brief: (§2)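 L1210 leukemia, 10^5 viable cells inoculated ip on day 0 into CDF1 hybrid male or female mice, 10 mice per group. Compounds were given ip in distilled water (0.1 mL/10 g body weight) on days 1-5. Vehicle controls were treated the same way. NCI protocols were followed. T/C = median survival day of treated mice / median survival day of vehicle controls × 100.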

[8] = test system: Mus musculus; experiment: In vivo antitumor activity was evaluated on L1210 leukemia model and weight change in tumors was determined at 60 mg/kg dosage concentration.; assay type: functional
[9] = test system: Mus musculus; experiment: In vivo antitumor activity was determined against P388 leukemia cells expressed as treated/control at the dosage of 20 mg/kg; assay type: functional; method in brief: as §1
[10] = test system: Mus musculus; experiment: In vivo antitumor activity was evaluated on L1210 leukemia model and percent of treated/control of tumor cells was determined at 2.5 mg/kg dosage concentration; assay type: functional
Method in brief: as §1, with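 “10^5” for “10^6”, “L1210” for “P388”, “dosed” for “given”, “daily” for “at various doses”, “treated mice” for “treated”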

[11] = test system: Mus musculus; experiment: In vivo antitumor activity was evaluated on L1210 leukemia model and median survival day was determined at 2.5 mg/kg dosage concentration; assay type: functional; method in brief: as §2
[12] = test system: Mus musculus; experiment: In vivo antitumor activity was evaluated on L1210 leukemia model and weight change in tumors was determined at 2.5 mg/kg dosage concentration; assay type: functional
[13] = test system: Mus musculus; experiment: In vivo antitumor activity was evaluated on L1210 leukemia model and weight change in tumors was determined at 30 mg/kg dosage concentration; assay type: functional
[14] = test system: Mus musculus; experiment: In vivo antitumor activity was evaluated on L1210 leukemia model and percent of treated/control of tumor cells was determined at 80 mg/kg dosage concentration.; assay type: functional
Method in brief: as §1, with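 “10^5” for “10^6”, “L1210” for “P388”, “dosed” for “given”, “daily” for “at various doses”, “treated mice” for “treated”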

[15] = test system: Mus musculus; experiment: In vivo antitumor activity was evaluated on L1210 leukemia model and median survival day was determined at 60 mg/kg dosage concentration.; assay type: functional; method in brief: as §2
[16] = test system: Mus musculus; experiment: In vivo antitumor activity was evaluated on L1210 leukemia model and weight change in tumors was determined at 15 mg/kg dosage concentration.; assay type: functional
[17] = test system: Mus musculus; experiment: In vivo antitumor activity was evaluated on L1210 leukemia model and percent of treated/control of tumor cells was determined at 15 mg/kg dosage concentration.; assay type: functional
Method in brief: as §1, with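 “10^5” for “10^6”, “L1210” for “P388”, “dosed” for “given”, “daily” for “at various doses”, “treated mice” for “treated”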

[18] = test system: Mus musculus; experiment: In vivo antitumor activity was evaluated on L1210 leukemia model and median survival day was determined at 15 mg/kg dosage concentration.; assay type: functional; method in brief: as §2
[19] = test system: Mus musculus; experiment: In vivo antitumor activity was evaluated on L1210 leukemia model and number of survivors (animals) was determined at 80 mg/kg dosage concentration; number of survivors given as 0/10; assay type: functional; method in brief: as §2
[20] = test system: Mus musculus; experiment: In vivo antitumor activity was determined against P388 leukemia cells expressed as treated/control at the dosage of 40 mg/kg; assay type: functional; method in brief: as §1
[21] = test system: Mus musculus; experiment: In vivo antitumor activity was determined against P388 leukemia cells expressed as treated/control at the dosage of 50 mg/kg; assay type: functional; method in brief: as §1
[22] = test system: Mus musculus; experiment: In vivo antitumor activity was evaluated on L1210 leukemia model and percent of treated/control of tumor cells was determined at 60 mg/kg dosage concentration.; assay type: functional
Method in brief: as §1, with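 “10^5” for “10^6”, “L1210” for “P388”, “dosed” for “given”, “daily” for “at various doses”, “treated mice” for “treated”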

[23] = test system: Mus musculus; experiment: In vivo antitumor activity was evaluated on L1210 leukemia model and number of survivors (animals) was determined at 2.5 mg/kg dosage concentration; number of survivors given as 0/10; assay type: functional; method in brief: as §2
[24] = test system: Mus musculus; experiment: In vivo antitumor activity was determined against P388 leukemia cells expressed as number of; assay type: functional
Method in brief: (§3)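 P388 leukemia, 10^6 viable cells inoculated ip on day 0 into CDF1 hybrid male or female mice, 10 mice per group. Compounds were given ip in distilled water (0.1 mL/10 g body weight) at various doses on days 1-5. Vehicle controls were treated the same way. NCI protocols were followed.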

[25] = test system: Mus musculus; experiment: In vivo antitumor activity was evaluated on L1210 leukemia model and percent of treated/control of tumor cells was determined at 30 mg/kg dosage concentration; assay type: functional
Method in brief: as §1, with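 “10^5” for “10^6”, “L1210” for “P388”, “dosed” for “given”, “daily” for “at various doses”, “treated mice” for “treated”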

[26] = test system: Mus musculus; experiment: In vivo antitumor activity was evaluated on L1210 leukemia model and median survival day was determined at 30 mg/kg dosage concentration; assay type: functional; method in brief: as §2
[27] = test system: Mus musculus; experiment: In vivo antitumor activity was evaluated on L1210 leukemia model and number of survivors (animals) was determined at 60 mg/kg dosage concentration; number of survivors given as 1/10; assay type: functional; method in brief: as §2
[28] = test system: Mus musculus; experiment: In vivo antitumor activity was evaluated on L1210 leukemia model and number of survivors (animals) was determined at 5 mg/kg dosage concentration; number of survivors given as 0/10; assay type: functional; method in brief: as §2
[29] = test system: Mus musculus; experiment: In vivo antitumor activity was determined against P388 leukemia cells expressed as treated/control at the dosage of 10 mg/kg; assay type: functional; method in brief: as §1
[30] = test system: Mus musculus; experiment: In vivo antitumor activity was evaluated on L1210 leukemia model and number of survivors (animals) was determined at 15 mg/kg dosage concentration; number of survivors given as 0/10; assay type: functional; method in brief: as §2
[31] = test system: Mus musculus; experiment: In vivo antitumor activity was evaluated on L1210 leukemia model and number of survivors (animals) was determined at 30 mg/kg dosage concentration; number of survivors given as 0/10; assay type: functional; method in brief: as §2
[32] = test system: Mus musculus; experiment: In vivo antitumor activity was evaluated on L1210 leukemia model and median survival day was determined at 5 mg/kg dosage concentration; assay type: functional; method in brief: as §2
[33] = test system: Mus musculus; experiment: In vivo antitumor activity was evaluated on L1210 leukemia model and percent of treated/control of tumor cells was determined at 5 mg/kg dosage concentration; assay type: functional
Method in brief: as §1, with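 “10^5” for “10^6”, “L1210” for “P388”, “dosed” for “given”, “daily” for “at various doses”, “treated mice” for “treated”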

[34] = test system: Mus musculus; experiment: In vivo antitumor activity was evaluated on L1210 leukemia model and weight change in tumors was determined at 5 mg/kg dosage concentration; assay type: functional
[35] = test system: Mus musculus; experiment: In vivo antitumor activity was determined against P388 leukemia cells expressed as treated/control at the dose of 60 mg/kg; T = toxic at this dose; assay type: organism-based; design: dose 60 mg/kg; method in brief: as §1
[36] = In vitro cytotoxicity against L1210 cells was determined after 48 hours of incubation; assay type: cell-based; settings: mouse, read-out: ID50
Method in brief: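 Exponentially growing L1210 cells were cultured in RPMI 1640 with 2 mM glutamine, penicillin/streptomycin and 10% fetal calf serum, under 5% CO2 at 37 °C. Drugs dissolved in distilled water were added to cells at 0.8 × 10^5 cells/mL for 48 h, then cells were counted. ID50 was estimated by regression of dose-response data, as the mean of two values from two independent experiments.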

[37] = test system: Mus musculus; experiment: In vivo antitumor activity was determined against P388 leukemia cells expressed as treated/control at the dosage of (0.3-40)mg/kg; IA= inactive; assay type: functional, organism-based; method in brief: as §1
[38] = test system: Mus musculus; experiment: In vivo antitumor activity was determined against P388 leukemia cells expressed as number of animals survived; assay type: functional; method in brief: as §3
[39] = test system: Mus musculus; experiment: In vivo antitumor activity was evaluated on L1210 leukemia model and median survival day was determined at 20 mg/kg dosage concentration; assay type: functional; method in brief: as §2
[40] = test system: Mus musculus; experiment: In vivo antitumor activity was evaluated on L1210 leukemia model and percent of treated/control of tumor cells was determined at 20 mg/kg dosage concentration; assay type: functional; method in brief: as §2
[41] = test system: Mus musculus; experiment: In vivo antitumor activity was evaluated on L1210 leukemia model and number of survivors (animals) was determined at 20 mg/kg dosage concentration; assay type: functional; method in brief: as §2
[42] = test system: Mus musculus; experiment: In vivo antitumor activity was evaluated on L1210 leukemia model and weight change in tumors was determined at 20 mg/kg dosage concentration; assay type: functional

Q: With `Cc1cnc(NCCCN(C)C)c2c3cnccc3n(C)c12` as the compound, how does the T/C [1] read?
A: 167

Q: And the T/C [2]?
A: 173

Q: What about the T/C [3] of the same compound?
A: 150

Q: What about the K aff [4] of the same compound?
A: 40000 M⁻¹

Q: What about the T/C [5] of the same compound?
A: 136

Q: For `CCN(CC)CCCNc1ncc(C)c2c1c1cnccc1n2C`, which Weight changes [6] is on record?
A: -2.3 g

Q: And the Median survival day [7]?
A: 9.1

Q: What about the Weight changes [8] of the same compound?
A: -2.3 g

Q: And the T/C [9]?
A: 164

Q: And the T/C [10]?
A: 118%

Q: What about the Median survival day [11] of the same compound?
A: 10.9

Q: What about the Weight changes [12] of the same compound?
A: 0.7 g

Q: What about the Weight changes [13] of the same compound?
A: 0.2 g

Q: And the T/C [14]?
A: 99%

Q: And the Median survival day [15]?
A: 18

Q: And the Weight changes [16]?
A: 0.8 g

Q: And the T/C [17]?
A: 149%

Q: And the Median survival day [18]?
A: 13.75

Q: What about the Survivors [19] of the same compound?
A: 0

Q: What about the T/C [20] of the same compound?
A: 172

Q: And the T/C [21]?
A: 207

Q: And the T/C [22]?
A: 196%

Q: And the Survivors [23]?
A: 0

Q: And the Survivors [24]?
A: 3

Q: And the T/C [25]?
A: 187.5%

Q: And the Median survival day [26]?
A: 17.25

Q: And the Survivors [27]?
A: 1

Q: And the Survivors [28]?
A: 0

Q: What about the T/C [29] of the same compound?
A: 147

Q: What about the K aff [4] of the same compound?
A: 40000 M⁻¹

Q: What about the Survivors [30] of the same compound?
A: 0

Q: What about the Survivors [31] of the same compound?
A: 0

Q: What about the Median survival day [32] of the same compound?
A: 12.75

Q: What about the T/C [33] of the same compound?
A: 138%

Q: What about the Weight changes [34] of the same compound?
A: -0.3 g

Q: Which results are given for `CCN(CC)CCCNc1ncc(C)c2c1c1cnccc1n2CC`?
A: T/C [35]: Toxic; CC50 at 48 h [36]: 1.4 µM; K aff [4]: 17000 M⁻¹; T/C [37]: inactive

Q: For `O=c1[nH]cc(F)c(=O)[nH]1` [FLUOROURACIL], which Survivors [38] is on record?
A: 0

Q: And the Median survival day [39]?
A: 18

Q: And the T/C [40]?
A: 196%

Q: And the Survivors [41]?
A: 10

Q: What about the Weight changes [42] of the same compound?
A: 0.1 g
